Test system: U2OS
Experiment: Multiplex assay against U2OS
Assay type: toxicity, cell-based
Conditions: human
In short: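 Four dyes were applied at seeding to live cells: Hoechst33342, BioTracker Green Microtubule Cytoskeleton Dye, MitoTracker Red and Annexin V Alexa Fluor 680. Imaging after compound addition used a CQ1 microscope at 37°C and 5% CO2. CellPathfinder machine-learning gating then sorted cells into Hoechst high-intensity objects or normal cells, normal cells into healthy, pyknosed or fragmented nuclei, and pyknosed cells into mitotic or apoptotic, with tubulin, mitochondrial-mass and membrane-permeability phenotypes given as per cents of healthy-nucleus cells.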

[1] = 12 h, 1 µM, compound concentration 1 uM, replicate 1
[2] = 12 h, 1 µM, compound concentration 1 uM, replicate 2
[3] = 12 h, 10 µM, compound concentration 10 uM, replicate 1
[4] = 12 h, 10 µM, compound concentration 10 uM, replicate 2
[5] = 24 h, 1 µM, compound concentration 1 uM, replicate 1
[6] = 24 h, 1 µM, compound concentration 1 uM, replicate 2
[7] = 24 h, 10 µM, compound concentration 10 uM, replicate 1
[8] = 24 h, 10 µM, compound concentration 10 uM, replicate 2
[9] = 48 h, 1 µM, compound concentration 1 uM, replicate 1
[10] = 48 h, 1 µM, compound concentration 1 uM, replicate 2
[11] = 48 h, 10 µM, compound concentration 10 uM, replicate 1
[12] = 48 h, 10 µM, compound concentration 10 uM, replicate 2

Compound: COc1ccccc1N1CCN(C[C@@H](C(=O)NC(C)(C)C)c2ccccc2)CC1.Cl.Cl
- Population Apoptotic (%) [1]: 73%
- Population Fragmented Nuclei (%) [1]: 29%
- Population Healthy Nuclei (%) [1]: 65%
- Population Hoechst High Intensity Objects (%) [1]: 2%
- Population Membrane Permeable-Phenotype (%) [1]: 5%
- Population Mitochondria Different-Phenotype (%) [1]: 3%
- Population Mitotic Cells (%) [1]: 26%
- Population Normal (%) [1]: 97%
- Population Pyknosed Nuclei (%) [1]: 5%
- Population Tubulin-Different-Phenotype (%) [1]: 1%
- Total Cell Count [1]: 281
- Population Apoptotic (%) [2]: 66%
- Population Fragmented Nuclei (%) [2]: 14%
- Population Healthy Nuclei (%) [2]: 80%
- Population Hoechst High Intensity Objects (%) [2]: 1%
- Population Membrane Permeable-Phenotype (%) [2]: 7%
- Population Mitochondria Different-Phenotype (%) [2]: 2%
- Population Mitotic Cells (%) [2]: 33%
- Population Normal (%) [2]: 98%
- Population Tubulin-Different-Phenotype (%) [2]: 3%
- Total Cell Count [2]: 114
- Population Apoptotic (%) [3]: 46%
- Population Fragmented Nuclei (%) [3]: 35%
- Population Healthy Nuclei (%) [3]: 49%
- Population Hoechst High Intensity Objects (%) [3]: 3%
- Population Membrane Permeable-Phenotype (%) [3]: 41%
- Population Mitochondria Different-Phenotype (%) [3]: 41%
- Population Mitotic Cells (%) [3]: 53%
- Population Normal (%) [3]: 96%
- Population Pyknosed Nuclei (%) [3]: 14%
- Population Tubulin-Different-Phenotype (%) [3]: 41%
- Total Cell Count [3]: 226
- Population Apoptotic (%) [4]: 50%
- Population Fragmented Nuclei (%) [4]: 17%
- Population Healthy Nuclei (%) [4]: 66%
- Population Hoechst High Intensity Objects (%) [4]: 0%
- Population Membrane Permeable-Phenotype (%) [4]: 49%
- Population Mitochondria Different-Phenotype (%) [4]: 56%
- Population Mitotic Cells (%) [4]: 50%
- Population Normal (%) [4]: 99%
- Population Pyknosed Nuclei (%) [4]: 15%
- Population Tubulin-Different-Phenotype (%) [4]: 64%
- Total Cell Count [4]: 102
- Population Apoptotic (%) [5]: 68%
- Population Fragmented Nuclei (%) [5]: 29%
- Population Healthy Nuclei (%) [5]: 62%
- Population Hoechst High Intensity Objects (%) [5]: 3%
- Population Membrane Permeable-Phenotype (%) [5]: 7%
- Population Mitochondria Different-Phenotype (%) [5]: 1%
- Population Mitotic Cells (%) [5]: 32%
- Population Normal (%) [5]: 96%
- Population Pyknosed Nuclei (%) [5]: 8%
- Population Tubulin-Different-Phenotype (%) [5]: 3%
- Total Cell Count [5]: 320
- Population Apoptotic (%) [6]: 80%
- Population Fragmented Nuclei (%) [6]: 16%
- Population Healthy Nuclei (%) [6]: 75%
- Population Membrane Permeable-Phenotype (%) [6]: 5%
- Population Mitochondria Different-Phenotype (%) [6]: 6%
- Population Mitotic Cells (%) [6]: 20%
- Population Tubulin-Different-Phenotype (%) [6]: 2%
- Total Cell Count [6]: 129
- Population Apoptotic (%) [7]: 61%
- Population Fragmented Nuclei (%) [7]: 38%
- Population Healthy Nuclei (%) [7]: 42%
- Population Hoechst High Intensity Objects (%) [7]: 5%
- Population Membrane Permeable-Phenotype (%) [7]: 20%
- Population Mitochondria Different-Phenotype (%) [7]: 33%
- Population Mitotic Cells (%) [7]: 38%
- Population Normal (%) [7]: 94%
- Population Pyknosed Nuclei (%) [7]: 18%
- Population Tubulin-Different-Phenotype (%) [7]: 25%
- Total Cell Count [7]: 235
- Population Apoptotic (%) [8]: 70%
- Population Fragmented Nuclei (%) [8]: 20%
- Population Healthy Nuclei (%) [8]: 63%
- Population Membrane Permeable-Phenotype (%) [8]: 39%
- Population Mitochondria Different-Phenotype (%) [8]: 61%
- Population Mitotic Cells (%) [8]: 29%
- Population Pyknosed Nuclei (%) [8]: 15%
- Population Tubulin-Different-Phenotype (%) [8]: 52%
- Total Cell Count [8]: 113
- Population Apoptotic (%) [9]: 78%
- Population Fragmented Nuclei (%) [9]: 21%
- Population Healthy Nuclei (%) [9]: 66%
- Population Hoechst High Intensity Objects (%) [9]: 2%
- Population Membrane Permeable-Phenotype (%) [9]: 5%
- Population Mitochondria Different-Phenotype (%) [9]: 1%
- Population Mitotic Cells (%) [9]: 22%
- Population Normal (%) [9]: 97%
- Population Pyknosed Nuclei (%) [9]: 11%
- Population Tubulin-Different-Phenotype (%) [9]: 1%
- Total Cell Count [9]: 452
- Population Apoptotic (%) [10]: 83%
- Population Fragmented Nuclei (%) [10]: 16%
- Population Healthy Nuclei (%) [10]: 72%
- Population Hoechst High Intensity Objects (%) [10]: 4%
- Population Membrane Permeable-Phenotype (%) [10]: 7%
- Population Mitochondria Different-Phenotype (%) [10]: 2%
- Population Mitotic Cells (%) [10]: 16%
- Population Normal (%) [10]: 95%
- Population Tubulin-Different-Phenotype (%) [10]: 4%
- Total Cell Count [10]: 162
- Population Apoptotic (%) [11]: 58%
- Population Fragmented Nuclei (%) [11]: 33%
- Population Healthy Nuclei (%) [11]: 44%
- Population Hoechst High Intensity Objects (%) [11]: 4%
- Population Membrane Permeable-Phenotype (%) [11]: 28%
- Population Mitochondria Different-Phenotype (%) [11]: 30%
- Population Mitotic Cells (%) [11]: 41%
- Population Normal (%) [11]: 95%
- Population Pyknosed Nuclei (%) [11]: 21%
- Population Tubulin-Different-Phenotype (%) [11]: 21%
- Total Cell Count [11]: 271
- Population Apoptotic (%) [12]: 96%
- Population Fragmented Nuclei (%) [12]: 18%
- Population Healthy Nuclei (%) [12]: 58%
- Population Hoechst High Intensity Objects (%) [12]: 8%
- Population Membrane Permeable-Phenotype (%) [12]: 43%
- Population Mitochondria Different-Phenotype (%) [12]: 29%
- Population Mitotic Cells (%) [12]: 4%
- Population Normal (%) [12]: 91%
- Population Pyknosed Nuclei (%) [12]: 22%
- Population Tubulin-Different-Phenotype (%) [12]: 35%
- Total Cell Count [12]: 121

From ChEMBL document CHEMBL5058577, “EUbOPEN Chemogenomics Library 2 (Multiplex)” (2022)
